Active and inactive are the calls of the source. No cut-off for these calls is given here.
How the values were obtained:
[1] = target: Human immunodeficiency virus type 1 reverse transcriptase (Human immunodeficiency virus 1) (UniProt Q72547); assay: Inhibition of HIV-1 reverse transcriptase; - = inactive
MT4 [2] = assay: Antigen p24 content in culture fluid at 10e-5 concentration of compound was tested on MT-4 cells infected by […]; type: functional, Homo sapiens
Summary of the method: (§1)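 p24 assay: MT-4 cultures were infected with HIV-1 from chronically infected H9/IIIB cultures (0.05–0.1 log10 EPCD50 per cell) and held 7 days with compound at 10^-4 or 10^-5 M. Virus production was measured as p24 antigen in culture fluid by immunoenzymatic assay, in ng/mL.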

MT4 [3] = assay: RT activity in culture fluid at 10e-5 concentration of compound was tested on MT-4 cells infected by […]; type: cell-based
Summary of the method: (§2)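 RT assay: infected MT-4 cells (H9/IIIB-derived HIV-1, 0.05–0.1 log10 EPCD50 per cell) were cultured 7 days with compound at 10^-4 or 10^-5 M. Reverse transcriptase activity in the culture fluid was measured and expressed as % of untreated infected control.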

MT4 [4] = assay: Cytotoxic concentration for 50% death of uninfected MT-4 cell culture
MT4 [5] = assay: Number of infected cells at 10e-4 concentration of compound was tested on MT-4 cells infected by […]; type: functional, Homo sapiens
Summary of the method: (§3)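 Infected-cell count: HIV-1 (H9/IIIB-derived fluid, 0.05–0.1 log10 EPCD50 per cell) was used to infect MT-4 lymphocytes, which were then grown 7 days with compound at 10^-4 or 10^-5 M. Cells expressing viral antigens on their surface membranes were scored by indirect immunofluorescence with anti-HIV-1 antibodies, as % of cells.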

MT4 [6] = assay: Content of viable cells at 10e-4 concentration of compound was tested on MT-4 cells infected by […]; type: functional, Homo sapiens
Summary of the method: (§4)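 Anti-HIV viable-cell assay: MT-4 lymphocytes infected with cell-free fluid from chronically HIV-1-infected H9/IIIB cultures at 0.05–0.1 log10 EPCD50 per cell. They were cultured 7 days with compound at 10^-4 or 10^-5 M. Viable cells were counted by 0.25% trypan blue exclusion and reported as % viable cells.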

MT4 [7] = assay: Number of infected cells at 10e-5 concentration of compound was tested on MT-4 cells infected by […]; type: functional, Homo sapiens; summary of the method: as §3
MT4 [8] = assay: Content of viable cells at 10e-5 concentration of compound was tested on MT-4 cells infected by […]; type: functional, Homo sapiens; summary of the method: as §4
MT4 [9] = assay: RT activity in culture fluid at 10e-4 concentration of compound was tested on MT-4 cells infected by […]; type: cell-based; summary of the method: as §2
MT4 [10] = assay: Antigen p24 content in culture fluid at 10e-4 concentration of compound was tested on MT-4 cells infected by […]; type: functional, Homo sapiens; summary of the method: as §1
MT4 [11] = assay: Cytotoxic concentration for 50% death of MT-4 cell culture infected by HIV-1/ IIIB; type: functional, Homo sapiens

CC(=O)N[C@@H]1C=C[C@@H](n2cc(C)c(=O)[nH]c2=O)O[C@@H]1CO
Activity [1]: inactive

Cc1cn(C2C=C[C@@H](N=[N+]=[N-])CO2)c(=O)[nH]c1=O (single isomer, unassigned)
Activity [1]: inactive

COC(=O)C(Cc1ccccc1)NP(=O)(NC(Cc1ccccc1)C(=O)OC)OCC1OC(n2cc(C)c(=O)[nH]c2=O)CC1F (stereo unspecified)
Activity [1]: inactive

Cc1cn(C2C=C[C@@H](O)[C@@H](CO)O2)c(=O)[nH]c1=O (single isomer, unassigned)
Activity [1]: inactive

CC(=O)O[C@H]1C=C[C@@H](n2cc(C)c(=O)[nH]c2=O)OC1
Activity [1]: inactive

Cc1cn([C@@H]2O[C@H](CO)C[C@H]2F)c(=O)[nH]c1=O
Activity [1]: inactive

Cc1cn(C2C=C[C@H](O)[C@@H](CO)O2)c(=O)[nH]c1=O (single isomer, unassigned)
Activity [1]: inactive

Cc1cn([C@@H]2O[C@H](CO)C=C2F)c(=O)[nH]c1=O
Activity [1]: inactive

O=c1ccn(C2OC(CO)CC2F)c(=O)[nH]1 (stereo unspecified)
Activity [1]: inactive

O=c1ccn(C2OC(CO)C(F)C2F)c(=O)[nH]1 (stereo unspecified)
Activity [1]: inactive

Cc1cn([C@H]2C=C[C@@H](N=[N+]=[N-])[C@@H](CO)O2)c(=O)[nH]c1=O
Activity [1]: inactive

O=c1ccn(C2OC(CO)C=C2F)c(=O)[nH]1 (stereo unspecified)
Activity [1]: inactive

CC(=O)O[C@H]1C=C[C@H](n2cc(C)c(=O)[nH]c2=O)O[C@@H]1CO
Activity [1]: inactive

COC1=NC(CC(C)=O)N=C(OC)C1(CC(O)CO)[N+](=O)[O-] (stereo unspecified)
Antigen p24 content (MT4 [2]): 1.87 ng/mL | RT activity (MT4 [3]): 82.5% | CTC50 (MT4 [4]): 0.058 M | No. of infected cells (MT4 [5]): 19.7% | Viable cells (MT4 [6]): 37.3% | No. of infected cells (MT4 [7]): 12.6% | Viable cells (MT4 [8]): 52.1% | RT activity (MT4 [9]): 84.3% | Antigen p24 content (MT4 [10]): 1.92 ng/mL

CC(=O)N[C@@H]1C=C[C@H](n2cc(C)c(=O)[nH]c2=O)O[C@@H]1CO
Activity [1]: inactive

CC(=O)OC[C@H]1O[C@H](n2cc(C)c(=O)[nH]c2=O)C=C[C@@H]1OC(C)=O
Activity [1]: inactive

Cc1cn([C@@H]2C=CC(O)CO2)c(=O)[nH]c1=O (single isomer, unassigned)
Activity [1]: inactive

CCc1cc(CCN2C(=O)c3ccccc3C2=O)c(O)nc1C
Activity [1]: inactive

COC(=O)C(C)NP(=O)(OCC1OC(n2cc(C)c(=O)[nH]c2=O)CC1F)OCC(Cl)(Cl)Cl (stereo unspecified)
Activity [1]: inactive

CC(=O)N[C@@H]1C=C[C@@H](n2cc(C)c(=O)[nH]c2=O)OC1
Activity [1]: inactive

Cc1cn([C@H]2C[C@H](N=[N+]=[N-])[C@@H](CO)O2)c(=O)[nH]c1=O [ZIDOVUDINE]
Antigen p24 content (MT4 [2]): 0.68 ng/mL | RT activity (MT4 [3]): 17% | CTC50 (MT4 [4]): 0.0053 M | No. of infected cells (MT4 [5]): 2.9% | Viable cells (MT4 [6]): 78.6% | No. of infected cells (MT4 [7]): 2.1% | Viable cells (MT4 [8]): 69.7% | RT activity (MT4 [9]): 19.2% | Antigen p24 content (MT4 [10]): 0.82 ng/mL

COC(=O)C(NP(=O)(OCC1OC(n2cc(C)c(=O)[nH]c2=O)CC1F)OCC(Cl)(Cl)Cl)C(C)C (stereo unspecified)
Activity [1]: inactive

Cc1cn([C@@H]2C=C[C@@H](N=[N+]=[N-])[C@@H](CO)O2)c(=O)[nH]c1=O
Activity [1]: inactive

COc1nc(CC(C)=O)nc(OC)c1CC(O)CO (stereo unspecified)
CTC50 (MT4 [11]): 78 µM

Nc1nc(=O)n(C2OC(CO)CC2F)cc1F (stereo unspecified)
Activity [1]: inactive

Cc1cn([C@@H]2O[C@H](CO)[C@@H](N=[N+]=[N-])[C@H]2F)c(=O)[nH]c1=O
Activity [1]: inactive

COC1=NC(OC)=C([N+](=O)[O-])C(CC(C)=O)N1CC(O)CO (stereo unspecified)
Antigen p24 content (MT4 [2]): 0.77 ng/mL | RT activity (MT4 [3]): 18.7% | CTC50 (MT4 [4]): 0.0466 M | No. of infected cells (MT4 [5]): 3.6% | Viable cells (MT4 [6]): 85.1% | No. of infected cells (MT4 [7]): 2.8% | Viable cells (MT4 [8]): 83.2% | RT activity (MT4 [9]): 20.9% | Antigen p24 content (MT4 [10]): 0.87 ng/mL
